The species entered for series [1] is Danio rerio. Kind of series: Toxicity in 24 to 72 hrs post fertilized zebra fish embryo harboring fli1:EGFP. The series is classed as organism-based. The note with it: zebrafish, in vivo. In a few lines: (§1)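 Dechorionated Tg(fli1:EGFP) embryos at 24 hpf, 20 per group, were kept in 1 mL embryo water with compound at 28.5 °C for a further 48 h. Compound was tested at 1, 5, 10, 25, 50, 75, 100, 150 and 200 μM. At 72 hpf, embryos anaesthetised with 0.016% tricaine had their ISVs imaged by fluorescence microscopy, with SU5416 as positive control. Definitions used: LOEC is anti-angiogenic effect in most larvae; LOTC is lowest toxic concentration; LC100 is total embryo lethality. TI = LOTC/LOEC; AI = LC100/LOEC.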

Series [2] is filed under the species Danio rerio. Kind of series: Antiangiogenic activity in 24 to 72 hrs post fertilized zebra fish embryo harboring fli1:EGFP after 48 hrs by fluorescence microscopic analysis. The series is classed as functional. In a few lines:
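Tg(fli1:EGFP) zebrafish: 20 dechorionated 24 hpf embryos per group in 1 mL embryo water with compound (1, 5, 10, 25, 50, 75, 100, 150, 200 μM), 28.5 °C for 48 h. Embryos anaesthetised in 0.016% tricaine; ISVs imaged by fluorescence microscopy at 72 hpf and scored for vessel defects and overall morphology. SU5416 positive control.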

The nature of series [3]: Toxicity index, ratio of MTC for 24 to 72 hrs post fertilized zebra fish embryo harboring fli1:EGFP to MEC for antiangiogenic activity in 24 to 72 hrs post fertilized zebra fish embryo harboring fli1:EGFP. The series is classed as organism-based, Danio rerio. The note with it: fli1:EGFP transgenic, zebrafish, in vivo. In a few lines: as §1
The nature of series [4]: Antiangiogenic index, ratio of LC100 for 24 to 72 hrs post fertilized zebra fish embryo harboring fli1:EGFP to MEC for antiangiogenic activity in 24 to 72 hrs post fertilized zebra fish embryo harboring fli1:EGFP. Conditions: fli1:EGFP transgenic, zebrafish, in vivo. The series is classed as toxicity, organism-based, Danio rerio. In a few lines:
as §1

SMILES strings stand for the structures. Where only a bound is given, the exact number is not on record here.

As to `CCN1CCN(C(=O)COc2c(OCc3ccccc3)cc3oc(-c4ccccc4)cc(=O)c3c2O)CC1`, in the series filed under Danio rerio [1], the LC100 entry is “Nd(Insoluble)” and the MTC entry was “Nd(Insoluble)”.

Compound `O=c1cc(-c2ccccc2)oc2cc(O)c(O)c(O)c12` [BAICALEIN] returned an MEC in the series filed under Danio rerio [2] of 0.5 µM. Also, the selectivity ratio in series [3] turned out to be 1; in series [4], 2. Also, the LC100 in the series listed under Danio rerio [1] is 1 µM. The compound further came in with an MTC in the series listed under Danio rerio [1] of 0.5 µM.

`O=C(COc1c(O)cc2oc(-c3ccccc3)cc(=O)c2c1O)N1CCN(CCO)CC1`: in the series filed under Danio rerio [2], the MEC was determined as 100 µM. For the same compound, the selectivity ratio in series [3] came out at 1. Besides, in the series listed under Danio rerio [1], the LC100 was more than 200 µM and the MTC came to 100 µM. In addition, the selectivity ratio in series [4] was more than 2.

As to `O=C(COc1c(O)cc2oc(-c3ccccc3)cc(=O)c2c1O)N(CCO)CCO`, the MEC in the series listed under Danio rerio [2] was more than 200 µM. In the series filed under Danio rerio [1], this compound registered an LC100 of more than 200 µM and an MTC of more than 200 µM.

For `O=C(COc1c(OCc2ccccc2)cc2oc(-c3ccccc3)cc(=O)c2c1O)N1CCOCC1`, the MEC in the series filed under Danio rerio [2] came out at 50 µM. The selectivity ratio in series [3] amounted to 1; in series [4] it was 2. The LC100 in the series filed under Danio rerio [1] was found to be 100 µM. The MTC in the series listed under Danio rerio [1] came to 50 µM.

The compound `O=c1cc(-c2ccccc2)oc2cc(O)c(OCCCCCO)c(O)c12` showed an MEC in the series listed under Danio rerio [2] of 1 µM. The selectivity ratio in series [3] came to 1. In the series listed under Danio rerio [1], this compound displayed an LC100 of 5 µM and an MTC of 1 µM. In addition, the selectivity ratio in series [4] was 5.

In the series listed under Danio rerio [2], `Cc1cc(C)c(/C=C2\C(=O)Nc3ccccc32)[nH]1` [SEMAXANIB] displayed an MEC of 1 µM. Moreover, in series [3], the selectivity ratio is 1.5. In the series filed under Danio rerio [1], this compound had an LC100 of 5 µM and an MTC of 1.5 µM. Besides, the selectivity ratio in series [4] turned out to be 5.

Turning to `O=C(COc1c(O)cc2oc(-c3ccccc3)cc(=O)c2c1O)N1CCC(O)CC1`, the MEC in the series listed under Danio rerio [2] was 50 µM. Besides, the selectivity ratio in series [3] was 1. For the same compound, in the series filed under Danio rerio [1], the LC100 is 100 µM and the MTC amounted to 50 µM. In addition, the selectivity ratio in series [4] is 2.

Consider `O=C(COc1c(OCc2ccccc2)cc2oc(-c3ccccc3)cc(=O)c2c1O)N(CCO)CCO`, for which the MEC in the series listed under Danio rerio [2] was determined as 100 µM. Besides, the selectivity ratio worked out at 1 in series [3] and 2 in series [4]. For the same compound, the LC100 in the series listed under Danio rerio [1] came out at 200 µM. In the series listed under Danio rerio [1], this compound came in with an MTC of 100 µM.

The compound `O=c1cc(-c2ccccc2)oc2cc(O)c(OCC(O)CO)c(O)c12` (stereo not drawn) showed an MEC in the series filed under Danio rerio [2] of 50 µM. In addition, the selectivity ratio in series [3] amounted to 1; in series [4] it was 2. The compound also gave an LC100 in the series listed under Danio rerio [1] of 100 µM. In the series filed under Danio rerio [1], this compound yielded an MTC of 50 µM.

Regarding `O=C(COc1c(O)cc2oc(-c3ccccc3)cc(=O)c2c1O)NCCO`, in the series listed under Danio rerio [2], the MEC amounted to 200 µM. Also, the selectivity ratio in series [3] turned out to be 1. In the series listed under Danio rerio [1], this compound registered an LC100 of 200 µM and an MTC of 200 µM. In addition, the selectivity ratio in series [4] was 1.

For `O=c1cc(-c2ccccc2)oc2cc(O)c(OCCO)c(O)c12`, in the series filed under Danio rerio [2], the MEC worked out at 5 µM. Moreover, in series [3], the selectivity ratio was determined as 2. In the series listed under Danio rerio [1], this compound gave an LC100 of 50 µM and an MTC of 10 µM. Besides, the selectivity ratio in series [4] is 10.

For the compound `O=c1cc(-c2ccccc2)oc2cc(OCCCO)c(O)c(O)c12`, in the series listed under Danio rerio [2], the MEC worked out at 100 µM. The selectivity ratio is 1 in series [3] and more than 2 in series [4]. The compound also showed an LC100 in the series filed under Danio rerio [1] of more than 200 µM. In the series filed under Danio rerio [1], this compound showed an MTC of 100 µM.

Turning to `CN(C)CCNC(=O)COc1c(O)cc2oc(-c3ccccc3)cc(=O)c2c1O`, the MEC in the series listed under Danio rerio [2] is 100 µM. The selectivity ratio in series [3] was 1; in series [4] it was more than 2. This compound also gave an LC100 in the series listed under Danio rerio [1] of more than 200 µM. Besides, in the series listed under Danio rerio [1], the MTC was 100 µM.

As to `O=c1cc(-c2ccccc2)oc2cc(O)c(OCCCCCCO)c(O)c12`, the MEC in the series filed under Danio rerio [2] came to 2.5 µM. The selectivity ratio in series [3] was determined as 1. For the same compound, in the series filed under Danio rerio [1], the LC100 is 10 µM and the MTC was 2.5 µM. The selectivity ratio in series [4] amounted to 4.

Regarding `O=c1cc(-c2ccccc2)oc2cc(O)c(OCCCCO)c(O)c12`, the MEC in the series listed under Danio rerio [2] came out at 5 µM. Further, in series [3], the selectivity ratio was determined as 2. Besides, in the series filed under Danio rerio [1], the LC100 was determined as 30 µM and the MTC is 10 µM. Moreover, the selectivity ratio in series [4] is 6.

The compound `O=C(COc1c(OCc2ccccc2)cc2oc(-c3ccccc3)cc(=O)c2c1O)N1CCC(O)CC1` came in with an MEC in the series listed under Danio rerio [2] of 25 µM. The selectivity ratio in series [3] came out at 1. In the series listed under Danio rerio [1], the LC100 turned out to be 100 µM and the MTC was determined as 25 µM. For the same compound, the selectivity ratio in series [4] is 4.

With `O=c1cc(-c2ccccc2)oc2cc(O)c(OCCCO)c(O)c12`, the MEC in the series filed under Danio rerio [2] worked out at 2.5 µM. For the same compound, the selectivity ratio in series [3] came to 1. Further, in the series listed under Danio rerio [1], the LC100 came to 15 µM and the MTC was determined as 2.5 µM. Also, the selectivity ratio in series [4] came out at 6.

With `CN1CCN(C(=O)COc2c(O)cc3oc(-c4ccccc4)cc(=O)c3c2O)CC1`, the MEC in the series listed under Danio rerio [2] came out at 10 µM. Moreover, the selectivity ratio in series [3] is 1.5. In the series filed under Danio rerio [1], this compound gave an LC100 of 50 µM and an MTC of 15 µM. Further, the selectivity ratio in series [4] was 5.

As for `O=C(COc1c(OCc2ccccc2)cc2oc(-c3ccccc3)cc(=O)c2c1O)N1CCN(c2ncccn2)CC1`, the MEC in the series filed under Danio rerio [2] was determined as 75 µM. Also, the selectivity ratio in series [3] turned out to be 1. In the series filed under Danio rerio [1], this compound registered an LC100 of 100 µM and an MTC of 75 µM. In addition, the selectivity ratio in series [4] was found to be 1.3.

As to `CCN(CC)C(=O)COc1c(O)cc2oc(-c3ccccc3)cc(=O)c2c1O`, the MEC in the series listed under Danio rerio [2] came to 200 µM. Also, the selectivity ratio in series [3] was determined as 1. In the series listed under Danio rerio [1], this compound yielded an LC100 of 200 µM and an MTC of 200 µM. For the same compound, in series [4], the selectivity ratio is 1.

Regarding `O=C(O)CCC(=O)OCCOc1c(O)cc2oc(-c3ccccc3)cc(=O)c2c1O`, the MEC in the series listed under Danio rerio [2] was determined as 50 µM. Moreover, in series [3], the selectivity ratio is more than 1.5. In the series filed under Danio rerio [1], the LC100 is 75 µM and the MTC was more than 75 µM. Also, in series [4], the selectivity ratio is 1.5.

As for `O=C(COc1c(OCc2ccccc2)cc2oc(-c3ccccc3)cc(=O)c2c1O)NCCO`, the MEC in the series filed under Danio rerio [2] was determined as 100 µM. Moreover, the selectivity ratio was found to be 1 in series [3] and 2 in series [4]. For the same compound, the LC100 in the series filed under Danio rerio [1] was 200 µM. This compound showed an MTC in the series listed under Danio rerio [1] of 100 µM.

In the series filed under Danio rerio [2], `O=C(O)COc1c(O)cc2oc(-c3ccccc3)cc(=O)c2c1O` returned an MEC of more than 50 µM. In the series filed under Danio rerio [1], this compound showed an LC100 of 50 µM and an MTC of more than 50 µM.

Turning to `O=C(COc1c(OCc2ccccc2)cc2oc(-c3ccccc3)cc(=O)c2c1O)N1CCCC1`, the MEC in the series filed under Danio rerio [2] is 100 µM. Further, the values for the selectivity ratio in series [3] and in series [4] were 1 and more than 2, respectively. Further, in the series listed under Danio rerio [1], the LC100 is more than 200 µM. For the same compound, the MTC in the series filed under Danio rerio [1] amounted to 100 µM.

In turn, `CN1CCN(C(=O)COc2c(OCc3ccccc3)cc3oc(-c4ccccc4)cc(=O)c3c2O)CC1` showed an MEC in the series listed under Danio rerio [2] of 10 µM. The selectivity ratio in series [3] turned out to be 1. In the series listed under Danio rerio [1], this compound had an LC100 of 50 µM and an MTC of 10 µM. The selectivity ratio in series [4] is 5.

Take `COc1c(OCCCN(C)CCO)c(O)cc2oc(-c3ccccc3)cc(=O)c12`: the MEC in the series filed under Danio rerio [2] worked out at 100 µM. Besides, the selectivity ratio in series [3] is 1. In the series filed under Danio rerio [1], this compound displayed an LC100 of more than 200 µM and an MTC of 100 µM. For the same compound, the selectivity ratio in series [4] is more than 2.

With `O=C(COc1c(OCc2ccccc2)cc2oc(-c3ccccc3)cc(=O)c2c1O)N1CCN(CCO)CC1`, the MEC in the series listed under Danio rerio [2] came to 200 µM. The selectivity ratio in series [3] and in series [4] was 1 throughout. In the series listed under Danio rerio [1], this compound yielded an LC100 of 200 µM. This compound gave an MTC in the series listed under Danio rerio [1] of 200 µM.

For the compound `CC(C)=CCOc1cc2oc(-c3ccccc3)cc(=O)c2c(O)c1O`, the MEC in the series filed under Danio rerio [2] was 50 µM. In addition, in series [3], the selectivity ratio worked out at 1. Besides, in the series filed under Danio rerio [1], the LC100 turned out to be 100 µM and the MTC is 50 µM. Moreover, the selectivity ratio in series [4] is 2.

Compound `O=c1cc(-c2ccccc2)oc2cc(O)c(OCCCCCNCCO)c(O)c12` displayed an MEC in the series filed under Danio rerio [2] of 25 µM. The selectivity ratio in series [3] worked out at 2. In the series listed under Danio rerio [1], this compound registered an LC100 of 100 µM and an MTC of 50 µM. For the same compound, in series [4], the selectivity ratio stood at 4.

Take `O=C(COc1c(O)cc2oc(-c3ccccc3)cc(=O)c2c1O)N1CCNCC1`: the MEC in the series listed under Danio rerio [2] was determined as 10 µM. Moreover, in series [3], the selectivity ratio amounted to 1.5. In the series filed under Danio rerio [1], this compound showed an LC100 of 50 µM and an MTC of 15 µM. Besides, the selectivity ratio in series [4] came to 5.

These data come from ChEMBL document CHEMBL4229525, “Anti-angiogenic and anticancer effects of baicalein derivatives based on transgenic zebrafish model” (Bioorg Med Chem, 2018).
